Measurements from ChEMBL document CHEMBL1152570, “Discovery of a series of acrylic acids and their derivatives as chemical leads for selective EP3 receptor antagonists” (Bioorg Med Chem, 2009).

Experiments:
[1] = molecular target: Prostaglandin E2 receptor EP4 subtype (Mus musculus, UniProt P32240); test: Displacement of [3H]PGE2 from mouse EP4 receptor expressed in CHO cells by liquid scintillation counting; type: cell-based
Outline: (§1)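 Mouse EP3α and EP4 CHO membrane binding: 2.5 nM [3H]PGE2 with graded test compound in pH 6.0 KH2PO4-KOH buffer (1 mM EDTA, 10 mM MgCl2, 0.1 mM NaCl), 60 min at 25 °C. Bound ligand collected on GF/B filters, washed with cold buffer, counted by liquid scintillation. Excess unlabeled PGE2 gave nonspecific binding. Ki derived from regression IC50, [L] and Kd.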

[2] = molecular target: T1, Prostaglandin E2 receptor EP3 subtype (Mus musculus, UniProt P30557); test: Displacement of [3H]PGE2 from mouse EP3 receptor expressed in CHO cells by liquid scintillation counting; type: cell-based; outline: as §1
T1 sequence (P30557 whole entry): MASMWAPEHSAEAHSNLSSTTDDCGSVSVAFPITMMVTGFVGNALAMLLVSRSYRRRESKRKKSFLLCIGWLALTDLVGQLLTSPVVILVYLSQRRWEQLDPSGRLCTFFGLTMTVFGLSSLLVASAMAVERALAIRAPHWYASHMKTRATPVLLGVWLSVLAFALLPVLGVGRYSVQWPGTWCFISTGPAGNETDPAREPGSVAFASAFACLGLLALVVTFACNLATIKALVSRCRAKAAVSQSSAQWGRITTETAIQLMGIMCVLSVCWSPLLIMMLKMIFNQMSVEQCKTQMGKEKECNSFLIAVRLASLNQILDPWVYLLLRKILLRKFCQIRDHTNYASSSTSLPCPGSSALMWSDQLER

[3] = molecular target: T1, Prostaglandin E2 receptor EP3 subtype; test: Antagonist activity at mouse EP3alpha receptor expressed in CHo cells assessed as inhibition of PGE2-stimulated intracellular calcium concentration; type: functional, cell-based
Outline: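 CHO cells expressing mEP3α were plated at 1×10^4 cells/well and grown 2 days in 10% FBS/αMEM at 37 °C, 5% CO2. Cells were loaded 1 h with 5 µM Fura-2/AM, 20 µM indomethacin and 2.5 mM probenecid. Assay buffer was HBSS with 0.1% BSA, 2 µM indomethacin, 2.5 mM probenecid and 10 mM HEPES, with 1 h dark equilibration at room temperature. Test compound was added with 10 nM PGE2; fluorescence read at 340/380 nm excitation, 500 nm emission. IC50 from percent inhibition of the PGE2 Ca2+ peak.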

[4] = molecular target: Prostaglandin E2 receptor EP2 subtype (Mus musculus, UniProt Q62053); test: Displacement of [3H]PGE2 from mouse EP2 receptor expressed in CHO cells by liquid scintillation counting; type: cell-based
Outline: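 Membranes from CHO cells stably expressing the receptor, incubated with 2.5 nM [3H]PGE2 plus test compound over a concentration range. Buffer: 10 mM KH2PO4-KOH, 1 mM EDTA, 10 mM MgCl2, 0.1 mM NaCl, pH 6.0. Run at 25 °C for 60 min. Stopped by GF/B filtration with ice-cold buffer wash, then scintillation counted. Excess unlabeled PGE2 defined nonspecific binding. IC50 taken from the regression curve; Ki = IC50/(1+[L]/Kd).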

[5] = molecular target: T2, Prostaglandin E2 receptor EP1 subtype (Mus musculus, UniProt P35375); test: Displacement of [3H]PGE2 from mouse EP1 receptor expressed in CHO cells by liquid scintillation counting; type: cell-based
T2 sequence (P35375 whole entry): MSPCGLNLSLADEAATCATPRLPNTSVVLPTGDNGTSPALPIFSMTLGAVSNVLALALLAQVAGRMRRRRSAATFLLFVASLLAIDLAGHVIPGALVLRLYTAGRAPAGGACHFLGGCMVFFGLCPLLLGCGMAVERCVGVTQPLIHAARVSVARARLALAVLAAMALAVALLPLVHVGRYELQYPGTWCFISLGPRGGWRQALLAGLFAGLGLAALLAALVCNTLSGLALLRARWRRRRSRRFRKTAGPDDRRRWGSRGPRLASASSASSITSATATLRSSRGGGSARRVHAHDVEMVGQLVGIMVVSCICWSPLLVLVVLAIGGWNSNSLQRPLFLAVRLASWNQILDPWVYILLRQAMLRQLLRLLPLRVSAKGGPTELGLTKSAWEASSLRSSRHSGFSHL
Outline: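 Membranes from CHO cells stably expressing mEP1, incubated with 2.5 nM [3H]PGE2 and varied test compound concentrations. Buffer: 10 mM KH2PO4-KOH, 1 mM EDTA, 10 mM MgCl2, 0.1 mM NaCl, pH 6.0. Run at 25 °C for 20 min. Filtered on GF/B and washed ice-cold before scintillation counting. Nonspecific binding measured with excess cold PGE2. IC50 from regression; Ki via the Cheng–Prusoff form.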

[6] = molecular target: Cytochrome P450 2C19 (Homo sapiens, UniProt P33261); test: Inhibition of CYP2C19; type: ADME
[7] = molecular target: Cytochrome P450 2D6 (Homo sapiens, UniProt P10635); test: Inhibition of CYP2D6; type: ADME
[8] = molecular target: T3, Cytochrome P450 1A2 (Homo sapiens, UniProt P05177); test: Inhibition of CYP1A2; type: ADME
T3 sequence (P05177 whole entry): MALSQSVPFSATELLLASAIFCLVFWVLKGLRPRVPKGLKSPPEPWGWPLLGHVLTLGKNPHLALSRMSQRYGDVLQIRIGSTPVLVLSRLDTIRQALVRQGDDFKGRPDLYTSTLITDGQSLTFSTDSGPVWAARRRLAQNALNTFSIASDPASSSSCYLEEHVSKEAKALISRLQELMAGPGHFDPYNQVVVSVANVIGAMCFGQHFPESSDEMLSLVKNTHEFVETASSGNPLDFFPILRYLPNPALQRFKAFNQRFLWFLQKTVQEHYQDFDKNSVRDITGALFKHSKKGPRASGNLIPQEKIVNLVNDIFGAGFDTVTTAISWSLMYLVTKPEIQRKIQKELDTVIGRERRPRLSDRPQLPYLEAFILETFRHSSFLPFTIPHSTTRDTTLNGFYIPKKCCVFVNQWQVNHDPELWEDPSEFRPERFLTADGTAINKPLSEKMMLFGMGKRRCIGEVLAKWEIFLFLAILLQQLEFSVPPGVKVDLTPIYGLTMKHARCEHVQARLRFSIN

[9] = molecular target: Cytochrome P450 2C9 (Homo sapiens, UniProt P11712); test: Inhibition of CYP2C9; type: ADME
[10] = molecular target: Cytochrome P450 3A4 (Homo sapiens, UniProt P08684); test: Inhibition of CYP3A4; type: ADME
[11] = AUC (0 to 4 hrs) in rat at 10 mg/kg, po; type: ADME, organism-based; set-up: time < 4 hr, dose 10 mg/kg, route oral; conditions: plasma
Outline: (§2)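 Rats dosed orally at 10 mg/kg; compound given as the sodium salt where specified.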

[12] = Cmax in rat at 10 mg/kg, po; type: ADME, organism-based; set-up: dose 10 mg/kg, route oral; conditions: in vivo; outline: as §2
[13] = system: Liver microsomes; test: Metabolic stability in human liver microsomes; type: ADME, Microsome
Outline: (§3)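 Human or rat liver microsomes incubated with compound for 15 min at 37 °C; result expressed as percent of intact compound remaining.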

[14] = system: Liver microsomes; test: Metabolic stability in rat liver microsomes; type: ADME, Microsome; outline: as §3

Sequence of Cytochrome P450 2C19 (P33261 whole entry): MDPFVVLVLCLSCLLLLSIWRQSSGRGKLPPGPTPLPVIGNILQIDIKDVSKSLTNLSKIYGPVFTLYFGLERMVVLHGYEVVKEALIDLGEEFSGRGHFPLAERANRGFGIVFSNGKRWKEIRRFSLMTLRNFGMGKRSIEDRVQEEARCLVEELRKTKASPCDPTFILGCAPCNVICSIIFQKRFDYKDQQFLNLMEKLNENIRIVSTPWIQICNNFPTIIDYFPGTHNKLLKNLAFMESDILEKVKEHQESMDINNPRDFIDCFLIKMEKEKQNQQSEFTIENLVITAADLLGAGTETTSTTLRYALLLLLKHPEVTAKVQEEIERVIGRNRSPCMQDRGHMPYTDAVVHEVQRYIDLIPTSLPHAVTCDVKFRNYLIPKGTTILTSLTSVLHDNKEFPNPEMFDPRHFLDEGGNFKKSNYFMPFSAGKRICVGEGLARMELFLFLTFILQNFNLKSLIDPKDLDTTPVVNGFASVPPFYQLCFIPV
Sequence of Prostaglandin E2 receptor EP2 subtype (Q62053 whole entry): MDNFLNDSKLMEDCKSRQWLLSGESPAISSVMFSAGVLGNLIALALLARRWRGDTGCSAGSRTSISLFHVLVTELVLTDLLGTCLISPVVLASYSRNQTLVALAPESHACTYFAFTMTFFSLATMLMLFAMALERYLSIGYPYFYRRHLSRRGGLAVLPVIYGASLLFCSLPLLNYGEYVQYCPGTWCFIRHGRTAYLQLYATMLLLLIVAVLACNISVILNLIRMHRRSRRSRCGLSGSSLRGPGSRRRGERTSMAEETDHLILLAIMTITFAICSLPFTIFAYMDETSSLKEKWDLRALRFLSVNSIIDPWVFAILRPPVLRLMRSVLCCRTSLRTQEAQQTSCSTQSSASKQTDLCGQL
Sequence of Cytochrome P450 2C9 (P11712 whole entry): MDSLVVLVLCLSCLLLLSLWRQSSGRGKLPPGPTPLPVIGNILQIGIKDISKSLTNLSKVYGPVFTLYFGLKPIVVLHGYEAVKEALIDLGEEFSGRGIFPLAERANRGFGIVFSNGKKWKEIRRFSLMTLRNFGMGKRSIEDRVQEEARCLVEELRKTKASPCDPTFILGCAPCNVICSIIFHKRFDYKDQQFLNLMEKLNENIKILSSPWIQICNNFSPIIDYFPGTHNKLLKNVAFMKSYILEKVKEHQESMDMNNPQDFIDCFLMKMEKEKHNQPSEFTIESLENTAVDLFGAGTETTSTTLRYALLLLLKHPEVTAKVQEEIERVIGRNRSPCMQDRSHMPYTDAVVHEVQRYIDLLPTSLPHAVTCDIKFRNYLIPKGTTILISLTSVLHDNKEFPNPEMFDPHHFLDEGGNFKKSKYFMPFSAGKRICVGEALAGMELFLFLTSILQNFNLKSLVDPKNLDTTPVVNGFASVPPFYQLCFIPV
Sequence of Cytochrome P450 3A4 (P08684 whole entry): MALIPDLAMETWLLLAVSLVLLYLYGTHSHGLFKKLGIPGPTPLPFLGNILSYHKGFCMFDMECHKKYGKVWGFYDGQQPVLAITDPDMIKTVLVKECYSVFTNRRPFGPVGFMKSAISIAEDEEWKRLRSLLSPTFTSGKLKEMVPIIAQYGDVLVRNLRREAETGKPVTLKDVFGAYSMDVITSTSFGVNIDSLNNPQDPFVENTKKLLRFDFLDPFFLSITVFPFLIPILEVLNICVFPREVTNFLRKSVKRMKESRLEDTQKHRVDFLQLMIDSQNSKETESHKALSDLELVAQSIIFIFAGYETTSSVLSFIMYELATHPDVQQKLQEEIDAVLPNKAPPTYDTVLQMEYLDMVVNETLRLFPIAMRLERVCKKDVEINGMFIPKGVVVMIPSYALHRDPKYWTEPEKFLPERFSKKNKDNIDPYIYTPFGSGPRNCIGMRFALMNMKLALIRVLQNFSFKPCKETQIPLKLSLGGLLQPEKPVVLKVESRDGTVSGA
Sequence of Prostaglandin E2 receptor EP4 subtype (P32240 whole entry): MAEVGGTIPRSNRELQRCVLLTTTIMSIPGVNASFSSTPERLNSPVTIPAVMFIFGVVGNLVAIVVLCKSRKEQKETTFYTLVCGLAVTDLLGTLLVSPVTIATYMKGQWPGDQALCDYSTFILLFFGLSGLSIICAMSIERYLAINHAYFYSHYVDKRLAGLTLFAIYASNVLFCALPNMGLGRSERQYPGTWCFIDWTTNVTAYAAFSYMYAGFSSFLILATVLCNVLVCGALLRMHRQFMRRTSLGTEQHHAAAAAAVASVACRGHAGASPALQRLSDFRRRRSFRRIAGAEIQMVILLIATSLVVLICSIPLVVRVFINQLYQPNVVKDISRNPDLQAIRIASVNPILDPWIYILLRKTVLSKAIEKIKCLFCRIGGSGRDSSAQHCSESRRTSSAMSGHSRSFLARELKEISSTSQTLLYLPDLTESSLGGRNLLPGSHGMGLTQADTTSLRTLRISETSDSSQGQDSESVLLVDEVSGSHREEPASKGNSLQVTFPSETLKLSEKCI
Sequence of Cytochrome P450 2D6 (P10635 whole entry): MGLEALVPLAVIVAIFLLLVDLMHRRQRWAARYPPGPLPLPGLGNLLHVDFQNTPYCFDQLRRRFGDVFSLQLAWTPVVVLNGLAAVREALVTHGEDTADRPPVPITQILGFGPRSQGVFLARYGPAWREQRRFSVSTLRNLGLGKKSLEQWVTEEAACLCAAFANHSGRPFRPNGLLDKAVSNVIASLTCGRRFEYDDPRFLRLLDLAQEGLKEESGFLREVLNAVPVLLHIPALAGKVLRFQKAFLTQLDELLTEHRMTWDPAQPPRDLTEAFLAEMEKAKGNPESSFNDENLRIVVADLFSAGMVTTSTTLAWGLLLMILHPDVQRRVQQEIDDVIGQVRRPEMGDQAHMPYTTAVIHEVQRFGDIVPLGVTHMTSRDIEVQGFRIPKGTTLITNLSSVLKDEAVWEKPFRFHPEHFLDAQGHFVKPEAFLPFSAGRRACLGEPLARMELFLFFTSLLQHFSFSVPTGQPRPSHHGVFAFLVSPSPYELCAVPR

O=C(O)/C=C/c1ccc(COc2ccccc2)cc1OCCc1ccc2ccccc2c1
Ki [1]: 2600 nM | Ki [2]: 130 nM | IC50 [3]: 140 nM | Ki [4]: 9200 nM | Ki [5]: > 10000 nM

COc1ccc(/C=C/C(=O)O)c(OCCC2(C)CCc3c(C)c(O)c(C)c(C)c3O2)c1 (centres undefined)
Ki [1]: 920 nM | Ki [2]: > 10000 nM | IC50 [3]: > 10000 nM | Ki [4]: 6800 nM | Ki [5]: > 10000 nM

Cc1c(C)c2c(c(C)c1O)CCC(C)(CCOc1cc(Cn3ccnc3)ccc1/C=C/C(=O)O)O2 (centres undefined)
Ki [1]: > 10000 nM | Ki [2]: 63 nM | IC50 [3]: 600 nM | Ki [4]: > 10000 nM | Ki [5]: > 10000 nM

Cc1c(C)c2c(c(C)c1O)CCC(C)(CCOc1ccccc1/C=C/C(=O)O)O2 (centres undefined)
Ki [1]: 2600 nM | Ki [2]: 530 nM | IC50 [3]: 4800 nM | Ki [4]: 1200 nM | Ki [5]: > 10000 nM

O=C(O)/C=C/c1ccc(Cn2ccnc2)cc1OCCc1cc2ccccc2o1
Ki [1]: 4300 nM | Ki [2]: 44 nM | IC50 [3]: 330 nM | Ki [4]: > 10000 nM | Ki [5]: > 10000 nM

O=C(O)/C=C/c1ccc(Cc2cccs2)cc1OCCc1ccc2ccccc2c1
Ki [1]: 2200 nM | Ki [2]: 150 nM | IC50 [3]: 150 nM | Ki [4]: 2100 nM | Ki [5]: > 10000 nM

Cc1ccc(/C=C/C(=O)O)c(OCCC2(C)CCc3c(C)c(O)c(C)c(C)c3O2)c1 (centres undefined)
Ki [1]: 2200 nM | Ki [2]: 940 nM | IC50 [3]: 3100 nM | Ki [4]: 5700 nM | Ki [5]: > 10000 nM

O=C(O)CCCc1ccc(Cn2cccn2)cc1OCCc1ccc2ccccc2c1
Ki [1]: 1400 nM | Ki [2]: 39 nM | IC50 [3]: 460 nM | Ki [4]: 1800 nM | Ki [5]: 4000 nM

O=C(O)C#Cc1ccc(Cn2cccn2)cc1OCCc1ccc2ccccc2c1
Ki [1]: 2900 nM | Ki [2]: 99 nM | IC50 [3]: 1200 nM | Ki [4]: > 10000 nM | Ki [5]: > 10000 nM

O=C(O)/C=C/c1ccc(Cn2cccn2)cc1OCCc1ccc2ccccc2c1
IC50 [6]: 30000 nM | Ki [1]: 670 nM | Ki [2]: 12 nM | IC50 [7]: > 30000 nM | IC50 [3]: 73 nM | IC50 [8]: > 30000 nM | Ki [4]: 3300 nM | Ki [5]: 2900 nM | IC50 [9]: 12800 nM | IC50 [10]: > 30000 nM

O=C(O)COCc1ccc(Cn2cccn2)cc1OCCc1ccc2ccccc2c1
Ki [1]: > 10000 nM | Ki [2]: 210 nM | IC50 [3]: 540 nM | Ki [4]: 1300 nM | Ki [5]: > 10000 nM

O=C([O-])/C=C/c1ccc(Cn2cccn2)cc1OCCc1ccc2ccccc2c1.[Na+]
AUC(0-t) at 4 h [11]: 1360 ng·h/mL | Cmax [12]: 943 ng/mL | Stability [13]: 100% | Stability [14]: 72%

O=C(O)/C=C/c1ccc(Cn2ccnc2)cc1OCCCOc1ccccc1
Ki [1]: > 10000 nM | Ki [2]: 280 nM | IC50 [3]: 3000 nM | Ki [4]: > 10000 nM | Ki [5]: > 10000 nM

O=C(O)/C=C/c1ccc(Cn2ccnc2)cc1OCCc1ccc2ccccc2c1
IC50 [6]: < 1000 nM | Ki [1]: 2200 nM | Ki [2]: 16 nM | IC50 [7]: 4400 nM | IC50 [3]: 50 nM | IC50 [8]: < 1000 nM | Ki [4]: > 10000 nM | Ki [5]: > 10000 nM | IC50 [9]: < 1000 nM | IC50 [10]: < 1000 nM

O=C(O)/C=C/c1ccc(Cn2ccnc2)cc1OCCCCOc1ccccc1
Ki [1]: > 10000 nM | Ki [2]: 220 nM | IC50 [3]: 3500 nM | Ki [4]: > 10000 nM | Ki [5]: > 10000 nM

O=C(O)/C=C/c1ccc(OCc2ccccc2)cc1OCCc1ccc2ccccc2c1
Ki [1]: > 10000 nM | Ki [2]: 850 nM | IC50 [3]: 1500 nM | Ki [4]: 1200 nM | Ki [5]: > 10000 nM

O=C(O)COc1ccc(Cn2cccn2)cc1OCCc1ccc2ccccc2c1
Ki [1]: > 10000 nM | Ki [2]: 260 nM | IC50 [3]: 2600 nM | Ki [4]: > 10000 nM | Ki [5]: > 10000 nM

O=C(O)/C=C/c1ccc(Cc2ccccc2)cc1OCCc1ccc2ccccc2c1
Ki [1]: 2100 nM | Ki [2]: 130 nM | IC50 [3]: 400 nM | Ki [4]: > 10000 nM | Ki [5]: > 10000 nM

O=C(O)/C=C/c1ccc(CN2CCCC2=O)cc1OCCc1ccc2ccccc2c1
Ki [1]: 2300 nM | Ki [2]: 110 nM | IC50 [3]: 580 nM | Ki [4]: 5900 nM | Ki [5]: 6400 nM

O=C(O)CCc1ccc(Cn2cccn2)cc1OCCc1ccc2ccccc2c1
IC50 [6]: > 30000 nM | Ki [1]: 1100 nM | Ki [2]: 12 nM | IC50 [7]: > 30000 nM | IC50 [3]: 22 nM | IC50 [8]: > 30000 nM | Ki [4]: 2800 nM | Ki [5]: 7100 nM | IC50 [9]: 30000 nM | IC50 [10]: > 30000 nM
